This is an account of results in ChEMBL document CHEMBL3085642, “Synthesis and evaluation of novel 4-nitropyrrole-based 1,3,4-oxadiazole derivatives as antimicrobial and anti-tubercular agents” (Eur J Med Chem, 2013).

pIC50: −log10 of the molar value. Converted amounts (≈) assume the structure as drawn.

In one assay the test system is Klebsiella pneumoniae. As to the kind of experiment: Antibacterial activity against Klebsiella pneumoniae by two fold broth dilution method. It is filed as functional.
For assay [1], the system named is Candida albicans. As to the kind of experiment: Antifungal activity against Candida albicans after 48 hrs by two fold agar dilution method. It is filed as functional. The gist of the method: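 Two-fold serial dilutions in DMSO were tested against C. albicans by agar dilution. Cultures were incubated for 48 h at 35 °C and growth was monitored. MIC was taken as the lowest concentration (highest dilution) that arrested fungal growth.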
On the technique in general: In agar dilution the substance is mixed into plates at graded concentrations.

The test system of assay [2] is Staphylococcus aureus. Description: Antibacterial activity against Staphylococcus aureus ATCC 25923 by two fold broth dilution method. It is filed as functional.
For assay [3], the system named is Staphylococcus aureus. Description: Antibacterial activity against methicillin-resistant Staphylococcus aureus ATCC 43866 by broth dilution method. The class given is functional. On the technique in general: Broth dilution looks for growth in wells or tubes with falling amounts of substance.
Assay [4] relates to Staphylococcus aureus. Description: Ratio of ciprofloxacin MIC to compound MIC against Staphylococcus aureus ATCC 25923. It is filed as functional.
The next assay relates to Escherichia coli. As to the kind of experiment: Antibacterial activity against Escherichia coli ATCC 25922 by two fold broth dilution method. It is filed as functional.
For the next assay, the system named is Bacillus spizizenii. Description: Antibacterial activity against Bacillus subtilis ATCC 6633 by two fold broth dilution method. It is filed as functional.
A further assay relates to Vero. As to the kind of experiment: Cytotoxicity against african green monkey Vero cells after 72 hrs by MTT assay. It is filed as cell-based. The conditions noted are these: Chlorocebus sabaeus. The gist of the method:
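Vero cells were exposed to compounds for 72 h. Viability was measured by cellular conversion of MTT into formazan (non-radioactive proliferation assay), and the cytotoxic concentration was reported as IC50.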
In general terms: Tetrazolium dyes change colour on reduction, which living cells bring about.

Assay [5] concerns Staphylococcus aureus. As to the kind of experiment: Antibacterial activity against methicillin-susceptible Staphylococcus aureus ATCC 35556 by broth dilution method. The class given is functional.
In assay [6] the test system is Candida albicans. Description: Ratio of ampotericin-B MIC to compound MIC against Candida albicans. The class given is functional.
Assay [7] relates to Mycobacterium tuberculosis. Description: Antitubercular activity against Mycobacterium tuberculosis H37Rv after 7 days by resazurin microtitre assay. The class given is functional. As to conditions: 168 h.

The MIC is the least concentration at which growth counts as inhibited. For orientation: pIC50 means the IC50 on a negative log10 scale, so that one unit is a factor of ten. With `Cc1ccc(-c2nnc(-c3cc([N+](=O)[O-])cn3C)o2)s1`, the MIC in the assay on Klebsiella pneumoniae was 12.5 µg/mL (≈ 43.1 µM); in the assay on Candida albicans [1] it was 1.56 µg/mL (≈ 5.37 µM); against Staphylococcus aureus [2] it was 0.78 µg/mL (≈ 2.69 µM); in the assay on Staphylococcus aureus [3], 1.56 µg/mL (≈ 5.37 µM); against Escherichia coli it was 6.25 µg/mL (≈ 21.5 µM); against Bacillus spizizenii, 1.56 µg/mL (≈ 5.37 µM). The MIC with Staphylococcus aureus [5] worked out at 1.56 µg/mL (≈ 5.37 µM). For the same compound, the Ratio in the assay with Staphylococcus aureus [4] and in the assay with Candida albicans [6] was 2 in each case. In the assay on Vero, this compound showed a pIC50 of 4.01.
As to `Cn1cc([N+](=O)[O-])cc1-c1nnc(-c2cccs2)o1`, the MIC against Klebsiella pneumoniae was found to be 50 µg/mL (≈ 181 µM); in the assay with Candida albicans [1], 1.56 µg/mL (≈ 5.65 µM); in the assay on Staphylococcus aureus [2] it was 0.78 µg/mL (≈ 2.82 µM); against Staphylococcus aureus [3], 1.56 µg/mL (≈ 5.65 µM); against Escherichia coli, 6.25 µg/mL (≈ 22.6 µM); in the assay on Bacillus spizizenii, 1.56 µg/mL (≈ 5.65 µM). Also, in the assay on Staphylococcus aureus [5], the MIC came to 1.56 µg/mL (≈ 5.65 µM). Also, the Ratio in the assay with Staphylococcus aureus [4] and with Candida albicans [6] was 2 each time. The pIC50 in the assay with Vero was 3.28.
On to `O=[N+]([O-])c1c[nH]c(-c2nnc(-c3ccccc3Br)o2)c1`, for which the MIC stood at 0.81 µg/mL (≈ 2.42 µM) in assay [7]; 25 µg/mL (≈ 74.6 µM) in the assay on Klebsiella pneumoniae; 3.12 µg/mL (≈ 9.33 µM) against Candida albicans [1]; 1.56 µg/mL (≈ 4.66 µM) against Staphylococcus aureus [2]; 3.12 µg/mL (≈ 9.33 µM) in the assay on Staphylococcus aureus [3]; 1.56 µg/mL (≈ 4.66 µM) with Escherichia coli. Besides, the MIC against Bacillus spizizenii and against Staphylococcus aureus [5] was 1.56 µg/mL (≈ 4.66 µM) throughout. This compound also gave a pIC50 in the assay with Vero of 3.72.
With `O=[N+]([O-])c1c[nH]c(-c2nnc(-c3cc4cc(Cl)ccc4[nH]3)o2)c1`, the MIC was 3.4 µg/mL (≈ 10.3 µM) in [7]; 25 µg/mL (≈ 75.8 µM) against Klebsiella pneumoniae; 3.12 µg/mL (≈ 9.48 µM) against Candida albicans [1]; 1.56 µg/mL (≈ 4.73 µM) with Staphylococcus aureus [2]; 3.12 µg/mL (≈ 9.48 µM) with Staphylococcus aureus [3]; 1.56 µg/mL (≈ 4.73 µM) with Escherichia coli. The MIC against Bacillus spizizenii stood at 3.12 µg/mL (≈ 9.48 µM); against Staphylococcus aureus [5], 1.56 µg/mL (≈ 4.73 µM). The pIC50 with Vero is 3.48.
As for `COc1cc(/C=C/c2nnc(-c3cc([N+](=O)[O-])c[nH]3)o2)ccc1O`, the MIC in assay [7] turned out to be 23.7 µg/mL (≈ 72.2 µM); in the assay on Klebsiella pneumoniae, 100 µg/mL (≈ 305 µM); in the assay on Candida albicans [1], 25 µg/mL (≈ 76.2 µM); in the assay on Staphylococcus aureus [2], 3.12 µg/mL (≈ 9.52 µM); against Staphylococcus aureus [3], 3.12 µg/mL (≈ 9.52 µM); in the assay on Escherichia coli it was 3.12 µg/mL (≈ 9.52 µM). Besides, the results for the MIC against Bacillus spizizenii and against Staphylococcus aureus [5] were 3.12 µg/mL (≈ 9.52 µM) and 1.56 µg/mL (≈ 4.75 µM), respectively. The pIC50 in the assay on Vero was 3.66.
For the compound `O=[N+]([O-])c1c[nH]c(-c2nnc(C3CCCNC3)o2)c1` (stereo not given), the MIC is 12.5 µg/mL (≈ 47.5 µM) in assay [7]; 25 µg/mL (≈ 95 µM) against Klebsiella pneumoniae; 3.12 µg/mL (≈ 11.9 µM) against Candida albicans [1]; 1.56 µg/mL (≈ 5.93 µM) in the assay on Staphylococcus aureus [2]; 3.12 µg/mL (≈ 11.9 µM) in the assay with Staphylococcus aureus [3]; 3.12 µg/mL (≈ 11.9 µM) with Escherichia coli. The results for the MIC in the assay on Bacillus spizizenii and against Staphylococcus aureus [5] were 3.12 µg/mL (≈ 11.9 µM) and 1.56 µg/mL (≈ 5.93 µM), respectively. Moreover, the pIC50 in the assay with Vero is 3.50.
For the compound `O=[N+]([O-])c1c[nH]c(-c2nnc(Cc3ccccc3F)o2)c1`, the MIC in assay [7] is 0.46 µg/mL (≈ 1.6 µM); against Klebsiella pneumoniae it was 25 µg/mL (≈ 86.7 µM); against Candida albicans [1], 3.12 µg/mL (≈ 10.8 µM); against Staphylococcus aureus [2], 1.56 µg/mL (≈ 5.41 µM); with Staphylococcus aureus [3] it was 3.12 µg/mL (≈ 10.8 µM); in the assay with Escherichia coli, 1.56 µg/mL (≈ 5.41 µM). Further, the MIC against Bacillus spizizenii and against Staphylococcus aureus [5] was 1.56 µg/mL (≈ 5.41 µM) throughout. The pIC50 with Vero is 3.21.
As to `COc1cccc(-c2nnc(-c3cc([N+](=O)[O-])c[nH]3)o2)c1`, the MIC in assay [7] was 13.5 µg/mL (≈ 47.2 µM); with Klebsiella pneumoniae, 25 µg/mL (≈ 87.3 µM); against Candida albicans [1] it was 3.12 µg/mL (≈ 10.9 µM); in the assay with Staphylococcus aureus [2] it was 1.56 µg/mL (≈ 5.45 µM); in the assay with Staphylococcus aureus [3], 3.12 µg/mL (≈ 10.9 µM); in the assay on Escherichia coli, 3.12 µg/mL (≈ 10.9 µM). The figures for the MIC against Bacillus spizizenii and against Staphylococcus aureus [5] were 3.12 µg/mL (≈ 10.9 µM) and 1.56 µg/mL (≈ 5.45 µM), respectively. The pIC50 with Vero was 3.37.
In the case of `N#Cc1ccc(-c2nnc(-c3cc([N+](=O)[O-])c[nH]3)o2)cc1`, the minimum inhibitory concentration (MIC) in [7] was 26.8 µg/mL (≈ 95.3 µM); against Klebsiella pneumoniae, 25 µg/mL (≈ 88.9 µM); against Candida albicans [1], 3.12 µg/mL (≈ 11.1 µM); in the assay with Staphylococcus aureus [2] it was 1.56 µg/mL (≈ 5.55 µM); against Staphylococcus aureus [3], 3.12 µg/mL (≈ 11.1 µM); against Escherichia coli, 3.12 µg/mL (≈ 11.1 µM). In addition, the MIC in the assay on Bacillus spizizenii turned out to be 3.12 µg/mL (≈ 11.1 µM); in the assay with Staphylococcus aureus [5], 1.56 µg/mL (≈ 5.55 µM). Moreover, in the assay on Vero, the pIC50 is 3.70.
Regarding `COc1cccc(OC)c1-c1nnc(-c2cc([N+](=O)[O-])c[nH]2)o1`, the MIC in assay [7] came to 5.4 µg/mL (≈ 17.1 µM); against Klebsiella pneumoniae, 25 µg/mL (≈ 79 µM); against Candida albicans [1] it was 3.12 µg/mL (≈ 9.88 µM); against Staphylococcus aureus [2], 1.56 µg/mL (≈ 4.93 µM); in the assay with Staphylococcus aureus [3], 3.12 µg/mL (≈ 9.88 µM); against Escherichia coli, 3.12 µg/mL (≈ 9.88 µM). Moreover, the MIC turned out to be 3.12 µg/mL (≈ 9.88 µM) in the assay on Bacillus spizizenii and 1.56 µg/mL (≈ 4.93 µM) in the assay on Staphylococcus aureus [5]. The compound further showed a pIC50 in the assay on Vero of 3.77.
As to `COc1ccc(-c2nnc(-c3cc([N+](=O)[O-])c[nH]3)o2)cc1`, the MIC was 34 µg/mL (≈ 119 µM) in assay [7]; 25 µg/mL (≈ 87.3 µM) in the assay on Klebsiella pneumoniae; 3.12 µg/mL (≈ 10.9 µM) with Candida albicans [1]; 1.56 µg/mL (≈ 5.45 µM) against Staphylococcus aureus [2]; 3.12 µg/mL (≈ 10.9 µM) in the assay on Staphylococcus aureus [3]; 6.25 µg/mL (≈ 21.8 µM) in the assay on Escherichia coli. In addition, the MIC against Bacillus spizizenii was determined as 3.12 µg/mL (≈ 10.9 µM); against Staphylococcus aureus [5], 1.56 µg/mL (≈ 5.45 µM). In addition, the pIC50 in the assay with Vero was 3.39.
Take `O=[N+]([O-])c1c[nH]c(-c2nnc(-c3ccns3)o2)c1`: the MIC is 62.7 µg/mL (≈ 238 µM) in assay [7]; 25 µg/mL (≈ 95 µM) in the assay on Klebsiella pneumoniae; 3.12 µg/mL (≈ 11.9 µM) against Candida albicans [1]; 1.56 µg/mL (≈ 5.93 µM) in the assay with Staphylococcus aureus [2]; 3.12 µg/mL (≈ 11.9 µM) with Staphylococcus aureus [3]; 6.25 µg/mL (≈ 23.7 µM) with Escherichia coli. For the same compound, the MIC in the assay on Bacillus spizizenii was determined as 3.12 µg/mL (≈ 11.9 µM); in the assay on Staphylococcus aureus [5] it was 1.56 µg/mL (≈ 5.93 µM). In the assay with Vero, this compound showed a pIC50 of 3.27.
